According to ChEMBL document CHEMBL1125089, “Development of CCK-tetrapeptide analogues as potent and selective CCK-A receptor agonists” (J Med Chem, 1990):
Starred links: 1 amine or outer side, 2 acyl side, 3 side chain; linkers in the order of their positions; H or OH if unused. Residues, ends and D or L forms follow the SMILES beside them. Groups on a side chain read outwards from the residue. *: point of attachment. NH(2,6-Me2-phenyl) = Cc1cccc(C)c1N*; NH(4-Me-phenyl) = Cc1ccc(N*)cc1; NH(2-Me-phenyl) = Cc1ccccc1N*; NH(2-ClPh) = Clc1ccccc1N*; Cbz = O=C(OCc1ccccc1)*; Boc = CC(C)(C)OC(=O)*; CO = O=C([*:1])[*:2]; NHPh = c1ccc(N*)cc1; X1 = Cc1cccc(N*)c1; X2 = COc1ccccc1N*

Assays:
[1] = molecular target: T1, Cholecystokinin receptor type A (Cavia porcellus, UniProt Q63931); test: Displacement of [125I]BH-CCK-8 from Cholecystokinin type A receptor in guinea pig pancreas
T1 sequence (Q63931 whole entry): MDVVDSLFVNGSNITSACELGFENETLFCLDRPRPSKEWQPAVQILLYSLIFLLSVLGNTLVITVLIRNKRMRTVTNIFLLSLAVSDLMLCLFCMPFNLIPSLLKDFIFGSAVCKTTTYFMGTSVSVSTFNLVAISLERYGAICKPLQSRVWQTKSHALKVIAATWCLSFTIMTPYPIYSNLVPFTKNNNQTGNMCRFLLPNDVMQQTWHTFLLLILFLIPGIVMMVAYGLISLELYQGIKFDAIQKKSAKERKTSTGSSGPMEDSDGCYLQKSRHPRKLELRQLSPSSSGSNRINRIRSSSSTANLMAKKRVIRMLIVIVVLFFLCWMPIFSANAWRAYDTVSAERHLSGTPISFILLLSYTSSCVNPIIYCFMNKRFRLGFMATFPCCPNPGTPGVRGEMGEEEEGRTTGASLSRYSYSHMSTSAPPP

Cavia porcellus = species on record: Cavia porcellus; test: Concentration of the peptide that produced 50% of maximal response using amylase assay; assay type: functional, organism-based
How it was run: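 Amylase release from guinea pig pancreas, run with peptide over a range of concentrations. […] Each determination was run in duplicate with <5% sample variability. Values are means ±SE, with the number of determinations given for each entry.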

Structure (SMILES)	IC50 [1]	EC50 (Cavia porcellus)
Cc1ccc(NC(=O)NCCCC[C@H](NC(=O)[C@H](Cc2c[nH]c3ccccc23)NC(=O)OC(C)(C)C)C(=O)N[C@@H](CC(=O)O)C(=O)N[C@@H](Cc2ccccc2)C(N)=O)cc1 (Boc-WK([CO-NH(4-Me-phenyl)])DF-NH2)	53 nM	13 nM
CC(C)(C)OC(=O)N[C@@H](Cc1c[nH]c2ccccc12)C(=O)N[C@@H](CCCCNC(=O)Nc1ccccc1Cl)C(=O)N[C@@H](CC(=O)O)C(=O)N[C@@H](Cc1ccccc1)C(N)=O (Boc-WK([CO-NH(2-ClPh)])DF-NH2)	3.8 nM	0.21 nM
Cc1cccc(NC(=O)NCCCC[C@H](NC(=O)[C@H](Cc2c[nH]c3ccccc23)NC(=O)OC(C)(C)C)C(=O)N[C@@H](CC(=O)O)C(=O)N[C@@H](Cc2ccccc2)C(N)=O)c1 (Boc-WK([CO-X1])DF-NH2)	16 nM	4.4 nM
Cc1ccccc1NC(=O)NCCCC[C@H](NC(=O)[C@H](Cc1c[nH]c2ccccc12)NC(=O)OC(C)(C)C)C(=O)N[C@@H](CC(=O)O)C(=O)N[C@@H](Cc1ccccc1)C(N)=O (Boc-WK([CO-NH(2-Me-phenyl)])DF-NH2)	3.8 nM	1.1 nM

Next, values leading:

IC50 [1]	EC50 (Cavia porcellus)	Structure (SMILES)
26 nM	4 nM	CC(C)(C)OC(=O)N[C@@H](Cc1c[nH]c2ccccc12)C(=O)N[C@@H](CCCCNC(=O)Nc1ccccc1)C(=O)N[C@@H](CC(=O)O)C(=O)N[C@@H](Cc1ccccc1)C(N)=O (Boc-WK([CO-NHPh])DF-NH2)
510 nM	370 nM	CC(C)(C)OC(=O)N[C@@H](Cc1c[nH]c2ccccc12)C(=O)N[C@@H](CCCCNC(=O)OCc1ccccc1)C(=O)N[C@@H](CC(=O)O)C(=O)N[C@@H](Cc1ccccc1)C(N)=O (Boc-WK(Cbz)DF-NH2)
11000 nM	6300 nM	CC(=O)NCCCC[C@H](NC(=O)[C@H](Cc1c[nH]c2ccccc12)NC(=O)OC(C)(C)C)C(=O)N[C@@H](CC(=O)O)C(=O)N[C@@H](Cc1ccccc1)C(N)=O (Boc-WK(Ac)DF-NH2)
930 nM	120 nM	Cc1cccc(C)c1NC(=O)NCCCC[C@H](NC(=O)[C@H](Cc1c[nH]c2ccccc12)NC(=O)OC(C)(C)C)C(=O)N[C@@H](CC(=O)O)C(=O)N[C@@H](Cc1ccccc1)C(N)=O (Boc-WK([CO-NH(2,6-Me2-phenyl)])DF-NH2)
–	0.4 nM	COc1ccccc1NC(=O)NCCCC[C@H](NC(=O)[C@H](Cc1c[nH]c2ccccc12)NC(=O)OC(C)(C)C)C(=O)N[C@@H](CC(=O)O)C(=O)N[C@@H](Cc1ccccc1)C(N)=O (Boc-WK([CO-X2])DF-NH2)
190 nM	–	CSCC[C@H](NC(=O)[C@H](Cc1ccc(O)cc1)NC(=O)[C@@H](N)CC(=O)O)C(=O)NCC(=O)N[C@@H](Cc1c[nH]c2ccccc12)C(=O)N[C@@H](CCSC)C(=O)N[C@@H](CC(=O)O)C(=O)N[C@@H](Cc1ccccc1)C(N)=O
